Many of the other results were omitted from the sample, so hits are more common in it than they were.
T cruzi repl – inhibitors of intracellular T. cruzi growth, primary screen, luminescence, NIH3T3 host cells; T. cruzi beta-gal in NIH3T3, 90 h; inhibition, % (concentration not given with the values); hit rate 1.4% among 300,000;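 active means mean inhibition across valid replicates above about 55%, limit read from the data; inconclusive means mean below that limit but half or more replicates reach it; inactive means mean below it, under half of replicates reach it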;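 further: signal also drops with host cell toxicity which is not excluded here; higher percent means less beta-gal luminescence so fewer parasites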
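compound dosing = single 50 nL compound addition per well in DMSO | material = NIH/3T3 host cells with β-galactosidase reporter T. cruzi | input = 5,000 host fibroblasts per well | timing = ≥90 h infection period, 3 h prior cell attachment | read-out basis = percent inhibition of parasite-derived β-gal signal | detection = GalScreen β-gal luminescence, detergent lysis, 60 min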
PolyA inh – polyadenylation inhibitors in yeast reporter cells, primary screen, luminescence, S. cerevisiae | activity score, % at 12 µM | hit rate 0.02% among 300,000 | S. cerevisiae SKY197-pL101 polyadenylation reporter, beta-gal luminescence; efflux-impaired pdr1/pdr3 knockout yeast; score 100 = 6 SD above DMSO;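 active means lowest replicate activity score at least 50, where 100 means six control SD above control mean; inconclusive means lowest score under 50 but half or more replicates reach 50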;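 further: yeast exposed to compound for 9 h at 30 °C; higher score means more reporter readthrough which indicates perturbed polyadenylation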
NALP1 yeast inh – NALP1 inflammasome inhibitors in reconstituted yeast, colorimetric, S. cerevisiae, triplicate retest. S. cerevisiae NALP1/ASC/caspase-1 growth, X-gal OD620, 72 h. inhibition, % at 10 µM. hit rate 0.61% among 280,000. AID 2071, 2009; in the data active means inhibition mostly above about 24%, no sharp cut-off; inactive means mostly below about 32%
Calb FLC – C. albicans growth inhibition with fluconazole, primary screen, CaCi-2 strain, Alamar Blue fluorescence | C. albicans CaCi-2 + fluconazole, 48 h | AID 1979, 2009 | growth inhibition, % (no concentration beside the values) | hit rate 0.57% among 300,000;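 active means growth inhibition above about 58% in most replicates, limit read from the data, passing the limit was not always enough; inconclusive means exactly half the replicates above a set limit; inactive means most replicates below a set limit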;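 further: all wells also contain fluconazole at 8 µg/ml as a sub-toxic cotreatment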
NLRP3 yeast inh – NALP3 inflammasome inhibitors in reconstituted yeast, primary screen, luminescence, uHTS. Yeast reconstituted NLRP3/ASC/caspase-1, beta-gal luminescence, 24 h. hit rate 0.39% among 330,000. inhibition, % at 10 µM;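 active means inhibition of 50% or more; inactive means inhibition below 50%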
L major viab – Leishmania major promastigote growth inhibition, primary screen; Leishmania major promastigotes, resazurin fluorescence viability; inhibition, % at 10 µM; hit rate 9% among 200,000; in the data active means inhibition above about 50%;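 further: promastigotes grown with compound for 44 hours at 28 °C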
Numbers stand for hits; . = inactive; ? = inconclusive; / = no result shown.

SMILES	T cruzi repl	PolyA inh	NALP1 yeast inh	Calb FLC	NLRP3 yeast inh	L major viab
O=C(c1ccccc1F)N1CCN(c2ccc([N+](=O)[O-])c3cccnc23)CC1	.	.	.	.	.	63
CCNC(=O)/C(=C\c1ccccc1)NC(=O)/C=C/c1ccccc1	.	.	.	.	.	85
COCCN1C(=O)N[C@@H](c2ccco2)C(C(C)=O)=C1C	.	.	.	.	.	.
Cc1noc(C)c1CN1C(=O)NC2(CCCCCCC2)C1=O	.	.	.	.	.	100
CC(C)(C)c1cc(Cl)ccc1OCCOCCN1CCCC1	.	.	.	.	.	/
Cc1ccccc1C(C)NC(=O)COC(=O)Cn1cc(C(F)(F)F)ccc1=O (configuration not stated)	/	/	/	/	.	/
CC(=O)Oc1ccccc1C1=NN(C(=O)/C=C/c2ccccc2)C(c2ccccc2)C1 (configuration not stated)	.	.	.	.	.	.
COc1ccc(CCNC(=O)C/C(C)=N/NC(=O)c2ccc([N+](=O)[O-])cc2Cl)cc1OC	.	.	.	.	.	/
Cn1c(CC(=O)Nc2ccc(F)cc2)nnc1SCC(=O)Nc1nncs1	.	.	.	.	.	/
O=C(CCN1CCc2ccccc2C1)c1ccc2c(c1)OCCO2	.	.	.	.	.	100.5
O=C(Nc1ccc(S(=O)(=O)N2CCCCC2)cc1)c1ccc(CN2CCc3ccccc3C2)cc1	.	?	.	.	.	99.1
O=[N+]([O-])c1cccc(-n2cc3ccc([N+](=O)[O-])cc3n2)c1	/	/	/	/	.	/
CC(=O)Oc1ccc(N2C(=O)c3cccc4c([N+](=O)[O-])ccc(c34)C2=O)cc1	.	.	.	.	.	/
Nc1c2c(nc3ccn(Cc4ccccc4)c(=O)c13)CCC2	.	.	.	?	.	89
Cc1ccc(S(=O)(=O)c2cn(Cc3ccc(F)cc3)c3cc4c(cc3c2=O)OCO4)cc1	.	.	.	.	.	.
COc1ccc(NC(=O)COC(=O)c2c3c(nc4ccccc24)CCCC3)cc1	.	.	.	.	.	94.2
CCc1cc(-c2n[nH]c(C)c2-c2ccccc2Cl)c(O)cc1OC	.	.	.	86	.	/
O=C(N/N=C/c1sc(N2CCOCC2)nc1-c1ccccc1)c1cccc(S(=O)(=O)N2CCCC2)c1	77.3	.	.	87.9	.	.
Cc1ccccc1CN1CCC(n2nccc2NC(=O)c2ccc3c(c2)OCO3)CC1	.	.	.	.	.	/
COc1ccc(NC(=O)COC(=O)CC2CCCC2)cc1	/	/	/	/	.	/
Cc1ccc(NC(=O)N/C=C/c2ccco2)cc1	.	.	.	.	.	.
CS(=O)(=O)c1nc(-c2ccccc2)cc(C(F)(F)F)n1	65	.	.	.	.	.
O=C(N=C1SC2CS(=O)(=O)CC2N1CCc1ccccc1)C1CCCCC1 (configuration not stated)	.	.	.	.	.	/
Clc1cccc(CNc2nc(-c3cccnc3)nc3ccccc23)c1	62.7	.	.	.	.	/
O=C(CCN1CCN(c2ccccc2F)CC1)Nc1ccccc1F	.	.	.	.	.	.
SMILES	T cruzi repl	PolyA inh	NALP1 yeast inh	Calb FLC	NLRP3 yeast inh	L major viab
O=S(=O)(NCC1CCC(NS(=O)(=O)c2c(F)cccc2F)CC1)c1ccc2c(c1)OCCO2 (configuration not stated)	/	/	/	/	.	/
CC(C)CNc1nc(Oc2ccc(=O)[nH]n2)nc(N2CCOCC2)n1	.	.	.	.	.	.
CCc1ccccc1NC(=O)CSc1nc2n[nH]c(C)c2c(=N)n1-c1cccc(OC)c1	.	.	.	.	.	90
O=C(NCCN1C(=O)S/C(=C\c2ccc(F)cc2)C1=O)C1CCN(S(=O)(=O)c2cccs2)CC1	.	.	.	.	.	.
CCN(Cc1ccccc1)Cc1ccc(OCc2ccccc2)cc1	.	.	38	.	.	/
CNC(=O)CSc1nc2cccnc2n1-c1ccc(F)cc1	.	.	.	.	.	/
Cc1ccccc1CCNC(=O)C1CCC(=O)N(C2CCCCCC2)C1 (configuration not stated)	.	.	.	.	.	/
CCOC(=O)C(Oc1ccc2c(-c3ccc(OC)cc3)cc(=O)oc2c1C)c1ccccc1 (configuration not stated)	.	.	.	.	.	100
Cc1cccc(C)c1NC(=O)c1ccc([N+](=O)[O-])s1	.	.	.	.	.	99
COc1ccc(N2CCN(c3nc(Nc4ccc(F)cc4)nc(OC)n3)CC2)cc1	/	/	.	/	/	.
COc1ccc(NC(=O)CSc2nc3[nH]ncc3c(=O)[nH]2)c(OC)c1	.	.	/	.	.	/
COC(=O)c1c(NC(=O)Cn2cnc([N+](=O)[O-])n2)sc2c1CCC(C)C2 (configuration not stated)	58	.	.	.	.	100
COc1ccccc1C(=O)Nc1nnc(SCC(=O)Nc2ccc3c(c2)oc2ccccc23)s1	.	?	.	.	.	96
Oc1ccc(CN2CCCc3ccccc32)c2cccnc12	.	.	/	.	.	.
Cc1nn(Cc2ccc(Cl)c(Cl)c2)c(C)c1NC(=O)c1cn(-c2ccccc2)nc1-c1ccccc1	61	.	.	.	.	77
CCOC(=O)N1CCN(C(=O)c2ccc(N(Cc3ccccc3Cl)S(C)(=O)=O)cc2)CC1	.	.	.	.	.	/
CCOC(=O)c1ccc(NC(=O)c2nc[nH]c2C(=O)N[C@@H](C)C(=O)OC(C)(C)C)cc1	.	.	/	.	.	/
COc1ccc(NC(=O)CN(C)C(=O)c2ccc3c(c2)S(=O)(=O)N=C2CCCCCN23)cc1	.	.	.	.	.	/
Cc1ccc(C(=O)NCC(=O)OCC(=O)NC(C)C2CC3CCC2C3)cc1 (configuration not stated)	/	/	/	/	.	/
Cc1ccc(OCCNC(=O)c2cc(C(=O)NCCOc3ccc(C)cc3)cc([N+](=O)[O-])c2)cc1	.	.	.	.	.	99
CN1CCN(C(=O)CCN2C(=O)/C(=C/c3ccccc3Cl)SC2=S)CC1	.	.	.	.	.	100.1
CCN1/C(=C/C(C)=C/c2sc3ccccc3[n+]2CC)Sc2ccccc21	.	.	.	103.1	.	99.8
COCCCNCCCCOc1ccc(C)cc1[N+](=O)[O-]	.	.	.	.	.	99
COc1ccc(OCc2nc3c4cc(OC)c(OC)cc4nc(=S)n3[nH]2)cc1	.	.	.	.	.	.
CCC(C)N(C(=O)COC(=O)Cc1n[nH]c(=O)c2ccccc12)C1CCS(=O)(=O)C1 (configuration not stated)	.	.	26	.	.	.
Cc1cc(C(=O)CN2CCCC2)c(C)n1-c1ccc(Cl)cc1	.	.	.	.	.	53
